The target of series [1] is T1, 5'-nucleotidase (Homo sapiens, UniProt P21589). Put plainly: Inhibition of human CD73 expressed in CHO cells incubated for 60 mins before addition of AMP and further incubated for 60 mins by colorimetric assay. It counts as cell-based. In a few lines:
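Thawed stable CD73-CHO cells in HEPES pH 7.4 saline buffer with 0.1% glucose, 1500 cells/well. Preincubated 60 min at 37 °C with 16-point 1:3 compound dilutions (final 100–0 or 0.1–0 μM; 10 or 2% DMSO). 25 μM AMP then added, 60 min at 37 °C/5% CO2. Supernatant phosphate measured with PiColorLock Gold. Activity normalized to DMSO and no-cell wells. IC50 from a four-parameter fit.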

In series [2] the target is T1, 5'-nucleotidase. In words: Inhibition of soluble human CD73 incubated for 60 mins before addition of AMP and further incubated for 60 mins by colorimetric assay.
Series [3] has as its target T2, 5'-nucleotidase (Mus musculus, UniProt Q61503).
T2 sequence (Q61503 whole entry): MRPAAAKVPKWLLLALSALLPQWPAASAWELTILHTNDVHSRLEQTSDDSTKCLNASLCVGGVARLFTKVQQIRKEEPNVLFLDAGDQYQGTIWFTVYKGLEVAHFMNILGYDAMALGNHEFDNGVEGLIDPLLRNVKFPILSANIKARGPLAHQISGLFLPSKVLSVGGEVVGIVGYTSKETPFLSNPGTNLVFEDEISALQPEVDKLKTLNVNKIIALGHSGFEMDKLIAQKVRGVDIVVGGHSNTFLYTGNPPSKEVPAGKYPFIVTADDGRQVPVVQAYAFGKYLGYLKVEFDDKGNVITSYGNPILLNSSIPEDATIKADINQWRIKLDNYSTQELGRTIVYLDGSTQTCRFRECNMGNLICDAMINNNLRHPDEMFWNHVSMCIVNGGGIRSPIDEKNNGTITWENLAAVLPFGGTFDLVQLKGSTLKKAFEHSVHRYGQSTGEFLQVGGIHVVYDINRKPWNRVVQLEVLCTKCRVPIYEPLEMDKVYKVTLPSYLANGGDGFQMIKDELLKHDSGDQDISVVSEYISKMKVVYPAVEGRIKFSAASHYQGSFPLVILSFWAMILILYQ
Put plainly: Inhibition of soluble mouse CD73 incubated for 60 mins before addition of AMP and further incubated for 60 mins by colorimetric assay.

The target of another series is Adenosine receptor A2a (Homo sapiens, UniProt P29274). Put plainly: Inhibition of A2AR (unknown origin) expressed in CHO cells assessed as reduction in NECA-stimulated cellular cAMP levels incubated for 90 mins by FRET assay. It counts as functional, cell-based. In a few lines:
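Tetracycline-induced CHO cells stably expressing ADORA2A, 2000 cells/well, preincubated with 20-point 1:2 compound dilutions (final 10–0 μM). Stimulated with 30 nM NECA, 30 min at 37 °C. Quenched with ULight-anti-cAMP in lysis buffer, then Eu-cAMP tracer added, 60 min at 37 °C. Inhibition read as change in cellular cAMP.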
For orientation: Changes in cAMP serve as a functional read-out for many G protein-coupled receptors.

Series [4] in a line: Stability in dog hepatocytes. It counts as ADME, cell-based, Canis lupus familiaris, Hepatocyte.
A short description of series [5]: Stability in mouse hepatocytes. It counts as ADME, cell-based, Hepatocyte.
Series [6] is described as follows: Clearance in Sprague-Dawley rat at 0.25 to 0.5 mg/kg, iv measured up to 24 hrs by LC-MS/MS analysis. It counts as ADME, organism-based. Particulars: in vivo, dose 0.25-0.5 mg/kg. In outline:
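Male SD rats (0.27–0.30 kg), acclimated. Single IV bolus via femoral vein at 0.25 or 0.5 mg/kg in 31.6% DMA/36.8% ethanol/31.6% PEG. Jugular blood at predose, 5, 15, 30 min, 1, 2, 4, 6, 8, 24 h, collected into K2-EDTA; plasma spun at 4 °C, stored −80 °C until analysis.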

For series [7], the target named is T3, Ectonucleoside triphosphate diphosphohydrolase 1 (Homo sapiens, UniProt P49961).
T3 sequence (P49961 whole entry): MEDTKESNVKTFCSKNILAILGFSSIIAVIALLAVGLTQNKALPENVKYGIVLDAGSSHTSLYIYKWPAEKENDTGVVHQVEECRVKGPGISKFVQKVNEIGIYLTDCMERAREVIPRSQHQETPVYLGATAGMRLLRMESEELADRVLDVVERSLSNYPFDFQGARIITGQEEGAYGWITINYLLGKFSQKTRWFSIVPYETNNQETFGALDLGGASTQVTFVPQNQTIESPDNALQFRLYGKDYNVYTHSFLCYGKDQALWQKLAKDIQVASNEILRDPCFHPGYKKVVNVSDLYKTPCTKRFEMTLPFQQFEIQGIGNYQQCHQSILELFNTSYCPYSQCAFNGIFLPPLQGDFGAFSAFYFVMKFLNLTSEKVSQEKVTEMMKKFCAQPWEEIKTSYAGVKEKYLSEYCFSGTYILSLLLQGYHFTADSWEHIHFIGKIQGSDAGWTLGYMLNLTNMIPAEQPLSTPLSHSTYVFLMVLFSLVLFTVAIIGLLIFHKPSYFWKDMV
In words: Inhibition of human CD39 expressed in CHO cells incubated for 4 hrs before addition of ATP and further incubated for 60 mins by colorimetric assay.

From ChEMBL document CHEMBL4765491, “Discovery of Potent and Selective Methylenephosphonic Acid CD73 Inhibitors” (J Med Chem, 2021) come the findings set out here.

T1 sequence (P21589 whole entry): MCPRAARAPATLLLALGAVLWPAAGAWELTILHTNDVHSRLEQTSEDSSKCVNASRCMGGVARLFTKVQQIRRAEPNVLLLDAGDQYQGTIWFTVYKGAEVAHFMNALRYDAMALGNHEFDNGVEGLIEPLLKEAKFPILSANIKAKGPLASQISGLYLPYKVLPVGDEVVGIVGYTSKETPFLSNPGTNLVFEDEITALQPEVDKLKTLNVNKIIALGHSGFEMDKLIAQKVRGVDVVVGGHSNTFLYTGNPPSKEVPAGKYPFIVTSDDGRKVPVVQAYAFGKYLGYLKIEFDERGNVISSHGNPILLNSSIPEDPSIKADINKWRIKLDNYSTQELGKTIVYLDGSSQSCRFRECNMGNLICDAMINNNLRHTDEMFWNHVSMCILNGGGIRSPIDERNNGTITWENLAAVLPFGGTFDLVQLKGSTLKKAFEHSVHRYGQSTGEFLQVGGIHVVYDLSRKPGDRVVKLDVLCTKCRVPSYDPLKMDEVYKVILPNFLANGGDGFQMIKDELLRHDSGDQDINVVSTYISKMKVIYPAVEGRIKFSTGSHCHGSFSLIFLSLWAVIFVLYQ
Chain of Adenosine receptor A2a (P29274 whole entry): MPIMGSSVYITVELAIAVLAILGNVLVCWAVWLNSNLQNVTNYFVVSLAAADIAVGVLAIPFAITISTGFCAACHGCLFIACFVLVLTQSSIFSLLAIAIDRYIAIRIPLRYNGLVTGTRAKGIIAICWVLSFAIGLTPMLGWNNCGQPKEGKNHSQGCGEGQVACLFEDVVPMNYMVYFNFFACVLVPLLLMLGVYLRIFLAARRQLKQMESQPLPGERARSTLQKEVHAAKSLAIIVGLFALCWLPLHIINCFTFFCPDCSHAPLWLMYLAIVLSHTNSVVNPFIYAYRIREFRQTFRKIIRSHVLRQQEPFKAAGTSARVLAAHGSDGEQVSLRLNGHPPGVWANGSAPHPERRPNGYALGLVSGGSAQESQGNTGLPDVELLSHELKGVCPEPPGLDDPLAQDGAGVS

A word on the IC50: it is the concentration at which inhibition is half-maximal. By clearance is commonly meant a measure of how efficiently the substance is removed, as volume per time. With `O=P(O)(O)COC[C@H]1O[C@@H](n2ncc3c(NC4CCCC4)nc(Cl)nc32)[C@H](O)[C@@H]1O`, the IC50 against 5'-nucleotidase [1] is 2.6 nM; against 5'-nucleotidase [2] it was 0.86 nM; against 5'-nucleotidase [3] it was 3 nM; at Adenosine receptor A2a it was over 10 µM; in series [7], over 10 µM. The Stabilty entry in series [4] and in series [5] was “Stable” each time. For the same compound, in series [6], the clearance is 2.17 mL/min/kg.
